In ChEMBL document CHEMBL1126841, “Synthesis and structure-activity relationships of 1-acyl-4-((2-methyl-3-pyridyl)cyanomethyl)piperazines as PAF antagonists” (J Med Chem, 1993):

Columns and labels:
[1] = target: Platelet-activating factor receptor (Mus musculus) (UniProt Q62035); assay: Dose required to inhibit PAF-induced mortality by 50% in mice; type: functional; conditions: Mus sp.
How it was run: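 Male Swiss mice (22-26 g), groups of 10; test compound given po (20 mL/kg), controls 1% Tween 80. 60 min later, C18-PAF 100 µg/kg plus propanolol 1 mg/kg injected into a lateral tail vein. Mortality scored 2 h after PAF; % inhibition vs controls. ID50 from linear regression of one curve, ≥4 points. Initial dose 3 mg/kg; further doses only if >50% inhibition.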

[2] = target: Platelet-activating factor receptor (Rattus norvegicus) (UniProt P46002); assay: Intravenous dose required to reduce the arterial blood pressure caused by PAF by 50% in rats; type: functional
How it was run: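 Male Sprague-Dawley rats (180-220 g) under pentobarbital anesthesia (50 mg/kg ip); carotid blood pressure recorded. Compound in saline given iv (femoral vein) 3 min before PAF 0.5 µg/kg iv; controls got vehicle. % inhibition of hypotension vs controls. ID50 from linear regression of one curve, ≥4 doses, each the mean of ≥2 independent experiments.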

Chain of Platelet-activating factor receptor (Mus musculus) (Q62035 whole entry): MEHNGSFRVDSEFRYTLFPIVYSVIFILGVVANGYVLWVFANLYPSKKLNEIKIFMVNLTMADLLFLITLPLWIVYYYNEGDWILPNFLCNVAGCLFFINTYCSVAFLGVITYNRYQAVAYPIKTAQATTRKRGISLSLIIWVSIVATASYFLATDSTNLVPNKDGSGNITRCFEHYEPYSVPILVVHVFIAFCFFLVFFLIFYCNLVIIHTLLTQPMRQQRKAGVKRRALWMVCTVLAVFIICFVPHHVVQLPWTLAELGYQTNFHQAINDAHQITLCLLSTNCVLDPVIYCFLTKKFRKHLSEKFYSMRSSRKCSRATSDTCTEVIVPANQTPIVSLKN
Chain of Platelet-activating factor receptor (Rattus norvegicus) (P46002 whole entry): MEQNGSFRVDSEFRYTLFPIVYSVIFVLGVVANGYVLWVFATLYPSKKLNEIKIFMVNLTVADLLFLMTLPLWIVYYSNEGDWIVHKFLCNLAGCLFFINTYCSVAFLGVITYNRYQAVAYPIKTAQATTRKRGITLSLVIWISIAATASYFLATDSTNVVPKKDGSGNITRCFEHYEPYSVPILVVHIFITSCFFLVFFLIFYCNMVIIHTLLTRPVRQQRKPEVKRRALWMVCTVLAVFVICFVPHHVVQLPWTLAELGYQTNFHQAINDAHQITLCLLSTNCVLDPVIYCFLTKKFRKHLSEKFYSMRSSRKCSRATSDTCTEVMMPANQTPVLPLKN

Compound | ID50 [1] [mg/kg] | ID50 [2] [mg/kg]
Cc1ncccc1C(C#N)N1CCN(C(=O)CC(NC(=O)c2cccnc2)c2ccccc2)CC1 (stereo not drawn) | 0.41 | 0.029
Cc1ncccc1C(C#N)N1CCN(C(=O)CC(c2ccccc2)n2cccc2)CC1 (stereo not drawn) | 1 | 0.014
C#CC(c1cccnc1C)N1CCN(C(=O)CNC(c2ccccc2)c2ccccc2)CC1 (stereo not drawn) | > 3 | –
Cc1ncccc1C(C#N)N1CCN(C(=O)CC(Nc2ccccc2)c2ccccc2)CC1 (stereo not drawn) | 0.27 | 0.042
Cc1ncccc1C(C#N)N1CCN(C(=O)CC(C)c2ccccc2)CC1 (stereo not drawn) | > 3 | 0.039
Cc1ncccc1C(C#N)N1CCN(C(=O)CC(NC(=O)c2ccccc2)c2ccccc2)CC1 (stereo not drawn) | > 3 | 0.056
Cc1ncccc1C(C#N)N1CCN(C(=O)CC(NC(=O)OCc2ccccc2)c2ccccc2)CC1 (stereo not drawn) | > 3 | 0.018
Cc1ncccc1C(C#N)N1CCN(C(=O)CCC(c2ccccc2)c2ccccc2)CC1 (stereo not drawn) | > 3 | 0.028
Cc1ncccc1C(C#N)N1CCN(C(=O)C[S+]([O-])C(c2ccccc2)c2ccccc2)CC1 (stereo not drawn) | > 3 | 0.034
Cc1ncccc1C(C#N)N1CCN(C(=O)CC(c2ccccc2)c2ccccc2)CC1 (stereo not drawn) | 0.9 | 0.015
Cc1ncccc1C(C#N)N1CCN(C(=O)CS(=O)(=O)C(c2ccccc2)c2ccccc2)CC1 (stereo not drawn) | > 3 | 0.11
Cc1ncccc1C(C#N)N1CCN(C(=O)CC(O)(c2ccccc2)c2cccnc2)CC1 (stereo not drawn) | 1 | 0.042
CCOC(=O)C(CC(=O)N1CCN(C(C#N)c2cccnc2C)CC1)(c1ccccc1)c1ccccc1 (stereo not drawn) | > 3 | 0.12
Cc1ncccc1C(C#N)N1CCN(C(=O)CC(NC(=O)Oc2ccccc2)c2ccccc2)CC1 (stereo not drawn) | > 3 | 0.036
COC(=O)NC(CC(=O)N1CCN(C(C#N)c2cccnc2C)CC1)c1ccc(C(F)(F)F)cc1 (stereo not drawn) | 1.6 | 0.014
Cc1ncccc1C(C#N)N1CCN(C(=O)CC(NCc2ccccc2)c2ccccc2)CC1 (stereo not drawn) | 1.2 | 0.035
COC(=O)N(Cc1ccccc1)C(CC(=O)N1CCN(C(C#N)c2cccnc2C)CC1)c1ccccc1 (stereo not drawn) | 3 | 0.066
Cc1ncccc1C(C#N)N1CCN(C(=O)CC(NCc2cccnc2)c2ccccc2)CC1 (stereo not drawn) | > 3 | 0.029
Cc1ncccc1C(C#N)N1CCN(C(=O)CN(C=O)C(c2ccccc2)c2ccccc2)CC1 (stereo not drawn) | 1.5 | 0.016
C=CCNC(CC(=O)N1CCN(C(C#N)c2cccnc2C)CC1)c1ccccc1 (stereo not drawn) | 1 | –
COC(=O)N(C)C(CC(=O)N1CCN(C(C#N)c2cccnc2C)CC1)c1ccccc1 (stereo not drawn) | 2 | 0.036
Cc1ncccc1C(C#N)N1CCN(C(=O)CC(c2ccccc2)N2CCCS2(=O)=O)CC1 (stereo not drawn) | > 3 | 0.048

Compound | ID50 [1] [mg/kg] | ID50 [2] [mg/kg]
Cc1ncccc1C(C#N)N1CCN(C(=O)[C@@H](C)NC(c2ccccc2)c2ccccc2)CC1 (stereo partly drawn) | > 3 | –
CC(=O)NC(CC(=O)N1CCN(C(C#N)c2cccnc2C)CC1)c1ccccc1 (stereo not drawn) | 0.09 | 0.035
Cc1ncccc1C(C#N)N1CCN(C(=O)CC(O)(c2ccccc2)C(F)(F)F)CC1 (stereo not drawn) | 0.44 | 0.013
CCc1ncccc1C(C#N)N1CCN(C(=O)CNC(c2ccccc2)c2ccccc2)CC1 (stereo not drawn) | 0.7 | 0.063
Cc1ncccc1C(C#N)N1CCN(C(=O)CC(c2ccccc2)N(Cc2ccccc2)Cc2ccccc2)CC1 (stereo not drawn) | > 3 | 0.068
Cc1ncccc1C(C#N)N1CCN(C(=O)CC(N)c2ccccc2)CC1 (stereo not drawn) | > 3 | 0.92
Cc1ncccc1C(C#N)N1CCN(C(=O)CC(NC(=O)N2CCCC2)c2ccccc2)CC1 (stereo not drawn) | 0.97 | 0.055
Cc1ncccc1C(C#N)N1CCN(C(=O)CC(NC(=O)OCC(C)C)c2ccccc2)CC1 (stereo not drawn) | > 3 | 0.017
Cc1ncccc1C(C#N)N1CCN(C(=O)CNC(C)(c2ccccc2)c2ccccc2)CC1 (stereo not drawn) | > 3 | 0.057
Cc1ncccc1C(C#N)N1CCN(C(=O)CCNC(c2ccccc2)c2ccccc2)CC1 (stereo not drawn) | 0.62 | 0.044
Cc1ncccc1C(C#N)N1CCN(C(=O)/C=C(\c2ccccc2)C(F)(F)F)CC1 (stereo not drawn) | > 3 | 0.12
Cc1ncccc1C(C#N)N1CCN(C(=O)CN(C(c2ccccc2)c2ccccc2)S(C)(=O)=O)CC1 (stereo not drawn) | > 3 | 0.083
Cc1ncccc1C(C#N)N1CCN(C(=O)CC(c2ccccc2)N(C)Cc2ccccc2)CC1 (stereo not drawn) | > 3 | 0.024
Cc1ncccc1C(C#N)N1CCN(C(=O)CC(C)(O)c2ccccc2)CC1 (stereo not drawn) | > 3 | 0.029
Cc1ncccc1C(C#N)N1CCN(C(=O)CC(c2ccccc2)C(F)(F)F)CC1 (stereo not drawn) | > 3 | 0.023
Cc1ncccc1C(CO)N1CCN(C(=O)CC(c2ccccc2)c2ccccc2)CC1 (stereo not drawn) | > 3 | –
Cc1ncccc1C(C#N)N1CCN(C(=O)CC(NC(=O)c2ncccc2O)c2ccccc2)CC1 (stereo not drawn) | 3 | 0.036
Cc1ncccc1C(C#N)N1CCN(C(=O)C=C(c2ccccc2)c2ccccc2)CC1 (stereo not drawn) | 2.2 | 0.038
CCOC(=O)C(c1cccnc1C)N1CCN(C(=O)CC(c2ccccc2)c2ccccc2)CC1 (stereo not drawn) | > 30 | –
Cc1ncccc1C(C#N)N1CCN(C(=O)CNC(c2ccc(F)cc2)c2ccc(F)cc2)CC1 (stereo not drawn) | 3 | 0.049
Cc1ncccc1C(C#N)N1CCN(C(=O)CSC(c2ccccc2)c2ccccc2)CC1 (stereo not drawn) | > 3 | 0.058
Cc1ncccc1C(C#N)N1CCN(C(=O)[C@H](CO)NC(c2ccccc2)c2ccccc2)CC1 (stereo partly drawn) | 2.4 | 0.02

Compound | ID50 [1] [mg/kg] | ID50 [2] [mg/kg]
Cc1ncccc1C(C#N)N1CCN(C(=O)CC(NC(N)=O)c2ccccc2)CC1 (stereo not drawn) | > 3 | –
Cc1ncccc1C(C#N)N1CCN(C(=O)CC(c2ccccc2)N2CCOC2=O)CC1 (stereo not drawn) | 1 | 0.029
CNC(=O)C(CC(=O)N1CCN(C(C#N)c2cccnc2C)CC1)c1ccccc1 (stereo not drawn) | 0.78 | 0.05
Cc1ncccc1C(C#N)N1CCN(C(=O)CC(NS(C)(=O)=O)c2ccccc2)CC1 (stereo not drawn) | 1 | 0.017
CC(=O)N(CC(=O)N1CCN(C(C#N)c2cccnc2C)CC1)C(c1ccccc1)c1ccccc1 (stereo not drawn) | 2 | 0.039
Cc1ncccc1C(C#N)N1CCN(C(=O)CC(NS(=O)(=O)c2ccccc2)c2ccccc2)CC1 (stereo not drawn) | > 3 | 0.04
CO/N=C(/C)C(c1cccnc1C)N1CCN(C(=O)CC(c2ccccc2)c2ccccc2)CC1 (stereo not drawn) | > 3 | –
Cc1ncccc1C(C#N)N1CCN(C(=O)CNC2c3ccccc3-c3ccccc32)CC1 (stereo not drawn) | > 3 | 0.085
CCOC(=O)NC(CC(=O)N1CCN(C(C#N)c2cccnc2C)CC1)c1ccccc1 (stereo not drawn) | 0.23 | 0.025
Cc1ncccc1C(C#N)N1CCN(C(=O)C(C)(C)C(F)(c2ccccc2)c2ccccc2)CC1 (stereo not drawn) | > 3 | 0.34
Cc1ncccc1C(C#N)N1CCN(C(=O)CC(c2ccccc2)N2CCCC2)CC1 (stereo not drawn) | – | 0.22
CNC(CC(=O)N1CCN(C(C#N)c2cccnc2C)CC1)c1ccccc1 (stereo not drawn) | 3 | 0.067
Cc1ncccc1C(C#N)N1CCN(C(=O)[C@H](C)NC(c2ccccc2)c2ccccc2)CC1 (stereo partly drawn) | 1.6 | 0.025
Cc1ncccc1C(C#N)N1CCN(C(=O)CC(NC(=O)OC(C)(C)C)c2ccccc2)CC1 (stereo not drawn) | 1.2 | 0.049
Cc1ncccc1C(C#N)N1CCN(C(=O)/C=C(/c2ccccc2)C(F)(F)F)CC1 (stereo not drawn) | > 3 | –
Cc1ncccc1C(C#N)N1CCN(C(=O)CC(NC(=O)c2cccnc2O)c2ccccc2)CC1 (stereo not drawn) | > 3 | 0.12
Cc1ncccc1C(C#N)N1CCN(C(=O)COC(c2ccccc2)c2ccccc2)CC1 (stereo not drawn) | > 3 | 0.048
Cc1ncccc1C(C#N)N1CCN(C(=O)CC(O)(c2ccccc2)c2ccccc2)CC1 (stereo not drawn) | 0.69 | 0.039
Cc1ncccc1C(C#N)N1CCN(C(=O)CON=C(c2ccccc2)c2ccccc2)CC1 (stereo not drawn) | > 3 | 0.071
C#CCNC(CC(=O)N1CCN(C(C#N)c2cccnc2C)CC1)c1ccccc1 (stereo not drawn) | 3 | –
